Compounds with a hit are over-represented: about 3.1% of the library has one in this group of screens.
PGC1a acetyl inh: lowers PGC1a acetylation signal in U2OS cells; 350,000 compounds, 0.17% hits; inhibition, % at 15.6 µM; AlphaScreen anti-acetyl-lysine; with virally co-expressed GCN5 acetyltransferase;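 active = every replicate shows inhibition of at least 40%; inconclusive = mean inhibition at least 40% but some replicate below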
EWS-Fli inh: blocks EWS/Fli oncoprotein-driven transcription; A673 NR0B1-luciferase reporter, viability-normalised; inhibition, % at 12.6 µM; 350,000 compounds, 0.67% hits; AID 651661;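 active = mean inhibition of at least 50% after viability correction, with every replicate also passing that limit; inconclusive = mean reaches 50% but only one of two replicates passes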;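 note: firefly luciferase signal divided by Alamar Blue viability fluorescence both relative to DMSO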
HIV Env fusion: HIV envelope-mediated fusion inhibition | inhibition, % at 12.3 µM | 360,000 compounds, 1.1% hits | HeLa-JRFL Env/CEM21 cell fusion, luciferase;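 active = mean replicate inhibition score of at least 50 and every replicate individually at or above 50; inconclusive = only one of the two criteria met; inactive = mean below 50 and not all replicates reaching 50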
FGF22 binding: FGF22 (human) thermal shift binding; Q9HCT0; recombinant FGF22 thermal shift, SYPRO orange fluorescence; percent of sucrose octasulfate shift, DMSO zero; activity (Tm shift, normalised), % at 9.99 µM; 340,000 compounds, 1.5% hits; AID 651658;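 active = mean Tm shift, scaled 0 neutral to 100 positive control, at about 1.3% or above, every replicate too, limit read from the data; inconclusive = no clear call, values can overlap the other calls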
Target sequence (Q9HCT0 whole entry, looked up): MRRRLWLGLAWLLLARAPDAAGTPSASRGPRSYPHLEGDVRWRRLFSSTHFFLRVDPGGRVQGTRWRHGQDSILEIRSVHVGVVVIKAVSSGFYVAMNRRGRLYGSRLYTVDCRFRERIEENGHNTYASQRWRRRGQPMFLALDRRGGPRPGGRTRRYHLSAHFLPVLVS
FN deposit inh: fibronectin deposition inhibition | inhibition, % at 12.6 µM | AH1F fibroblasts, Alexa488-fibronectin deposition fluorescence, overnight | 350,000 compounds, 0.086% hits;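 active = mean inhibition across replicates of 30% or more, regardless of how many single replicates reach that level; inconclusive = mean under 30% yet at least half of replicates reach 30%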
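Assay system: AH1F fibroblasts assembling fluorescent fibronectin matrix; Amount: 10000 AH1F cells per well; Buffer or medium: DMEM, 2% serum; Probe or stimulus: Alexa488-fibronectin, 24 nM final in well; Doses: single compound dose, delivered by pin transfer; Incubation: 1 h adhesion, overnight exposure; Measured by: fluorescence 485/525 nm; Read-out: fibronectin deposition inhibition.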
PAX8 inh HTS: lowers PAX8-driven luciferase in RMG-I cells; RMG-I TPO-luciferase reporter, SteadyGlo, 24 h; inhibition, % at 12.6 µM; 360,000 compounds, 1.2% hits;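 active = mean replicate inhibition at least 60% with every replicate also reaching 60%; inconclusive = only one of the two criteria is met; inactive = mean below 60% and not all replicates reaching 60%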;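 note: luciferase light reporting Pax8 driven TPO promoter activity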
A number is an active result; i = inactive; ? = inconclusive; nt = no result shown.

SMILES	PGC1a acetyl inh	EWS-Fli inh	HIV Env fusion	FGF22 binding	FN deposit inh	PAX8 inh HTS
CC(=O)c1ccc(OCc2cn(CC(=O)c3ccc(O)cc3)nn2)c(C)c1	i	i	i	i	i	i
Cc1cc(C(=O)Nc2cccc3c2O[C@H](CN(C)Cc2ccc(-c4ccccc4)cc2)[C@@H](C)CN([C@@H](C)CO)C3=O)n(C)n1	i	i	nt	i	nt	?
COc1ccc(C(=O)Nc2cc(C)on2)cc1OC	i	i	i	i	i	i
COc1ccc(CN(C)C[C@@H]2Oc3c(NS(C)(=O)=O)cccc3C(=O)N([C@@H](C)CO)C[C@@H]2C)cc1	i	nt	i	i	nt	i
CO[C@@H]1CN(C)C(=O)c2ccc(NC(=O)c3cccc(F)c3)cc2OC[C@@H](C)N(CC2CC2)C[C@H]1C	i	i	nt	i	i	nt
CN(c1ccc(C(=O)N2CCN(Cc3ccc4c(c3)OCO4)CC2)cc1)S(=O)(=O)c1ccccc1	i	nt	?	nt	i	nt
CCOC(=O)c1c(CN2CCCCC2)n(C)c2cc(Br)c(O)c(CN(C)C)c12	i	nt	nt	nt	nt	nt
C[C@H]1CCCCO[C@H](CN(C)C(=O)Nc2ccc(C(F)(F)F)cc2)[C@@H](C)CN([C@@H](C)CO)C(=O)c2cc(NC(=O)CCC(F)(F)F)ccc2O1	i	i	i	i	nt	87
CCSc1nc(N)nc2c1ncn2C1OC(CO)C(O)C1O (centres undefined)	i	i	i	i	nt	i
O=C1N[C@@H](Cc2ccccc2)COC(=O)[C@@H](Cc2ccc(F)cc2)CC/C=C/C[C@@H]1CC(=O)N(CCO)Cc1ccccc1	i	i	i	i	i	68.1
CCc1ccc(-c2nc(CN3CCC(C(=O)NCCc4ccc(OC)c(OC)c4)CC3)c(C)o2)cc1	i	nt	68	nt	i	nt
Cc1cc(O)c(N)c(C)c1Cl	i	i	i	43	nt	i
CCn1c(SCC(=O)NCCc2ccccc2)nc2c([nH]c3ccccc32)c1=O	i	i	66.8	i	i	i
C[C@H]1CCCCO[C@H](CN(C)C(=O)C2CCCCC2)[C@@H](C)CN([C@@H](C)CO)C(=O)c2cc(NS(=O)(=O)c3ccc(Cl)cc3)ccc2O1	i	54	i	i	i	86
Nc1nc(Cl)cc(N2CCC(c3cc(-c4ccc(Cl)cc4)n[nH]3)CC2)n1	i	i	nt	i	nt	nt
C[C@@H]1CN([C@@H](C)CO)C(=O)Cc2cc(NC(=O)Nc3ccc(C(F)(F)F)cc3)ccc2O[C@H]1CN(C)Cc1ccc2c(c1)OCO2	i	i	i	3.7	i	79.7
Cc1cccc(Cc2c(C)nc3c(C(=O)N4CCN(Cc5ccc6c(c5)OCO6)CC4)cnn3c2C)c1	i	nt	i	nt	nt	nt
CCc1nc2ccccc2c(C(=O)NCc2ccccc2)c1C	nt	i	i	43.1	i	i
S=C(N/N=C/c1ccccc1Cl)Nc1ccccc1	i	nt	i	nt	i	nt
CCn1cc(C(=O)NCc2ccco2)c(=O)c2cc(S(=O)(=O)N3CC(C)CC(C)C3)ccc21 (centres undefined)	i	nt	i	nt	i	63
CSc1nc(N2CCN(c3ccccc3)CC2)cc(N2CCN(c3ccccc3)CC2)n1	i	i	i	i	i	i
Cn1c(NC(=O)c2ccc(Cl)cc2)cc(=O)n(C)c1=O	nt	i	i	43.6	i	i
CCOc1ccc(N(C(=O)c2cnsn2)C(C(=O)NC2CCCCC2)c2ccncc2)cc1 (centres undefined)	nt	i	i	i	i	i
O=C(C[C@@H]1CC[C@H]2[C@@H](COC[C@H](O)CN2Cc2ccc(Oc3ccccc3)cc2)O1)N1CCN(c2ccccc2)CC1	i	i	i	i	i	64
COc1ccc(C[C@H](N)C(=O)N[C@H]2[C@@H](O)[C@H](n3cnc4c(N(C)C)ncnc43)O[C@@H]2CO)cc1	i	i	i	i	i	117
SMILES	PGC1a acetyl inh	EWS-Fli inh	HIV Env fusion	FGF22 binding	FN deposit inh	PAX8 inh HTS
CCCCCc1cc(=O)oc2c(C(CCN3CCCCC3)c3ccc(OC)cc3)c(OC)cc(OC)c12 (centres undefined)	nt	i	i	i	i	66
Cc1ccc2nc(-c3cccc(N)c3)oc2c1	i	59	nt	i	nt	nt
Cc1c(NC(=O)CSc2ccc(Cl)cc2)c(=O)n(-c2ccccc2)n1C	nt	i	i	43.8	i	i
N#C/C(=N\Nc1ccc(Cl)cc1)C(=O)c1ccccc1	i	nt	78.5	nt	i	i
CN(C)C(=O)C[C@@H]1C[C@@H]2c3cc(NC(=O)Nc4ccccc4F)ccc3O[C@@H]2[C@H](CO)O1	i	i	i	i	i	i
C[C@@H]1CCCCO[C@H](CN(C)Cc2ccc(Cl)c(Cl)c2)[C@@H](C)CN([C@H](C)CO)C(=O)c2cc(NS(=O)(=O)c3ccc(F)cc3)ccc2O1	i	i	i	i	i	i
CCOC(=O)c1c(CSc2ccccc2)n(C)c2ccc(O)c(CN3CCN(C)CC3)c12	i	i	i	i	i	i
COc1cc(/C=N/NC(=O)C23CC4CC(CC(C4)C2)C3)cc(Br)c1O	i	i	i	i	i	66.9
C[C@@H]1CCCCO[C@H](CN(C)C(=O)c2ccccc2)[C@H](C)CN([C@@H](C)CO)C(=O)c2cc(NC(=O)CCCCCC(=O)Nc3ccccc3N)ccc2O1	i	i	i	i	i	i
CCCc1ccc(OCC(=O)Nc2cc(S(=O)(=O)CC)ccc2O)cc1	nt	i	i	44	nt	i
COCC(=O)N1CCCCN2[C@@H](CO)[C@H](c3ccc(-c4cccc(C)c4)cc3)[C@@H]2C1	i	i	nt	i	nt	i
O=C(COc1nncc2ccccc12)Nc1ccc(F)c(F)c1	i	i	i	43	i	i
C[C@H]1CN([C@@H](C)CO)C(=O)Cc2cc(NC(=O)c3ccncc3)ccc2O[C@@H]1CN(C)Cc1ccc(Cl)c(Cl)c1	i	nt	i	i	nt	i
O=S(=O)(Nc1cc(S(=O)(=O)N2CCOCC2)ccc1N1CCOCC1)c1ccc2c(c1)OCCO2	nt	i	i	44	i	i
CC(C)N(C(=S)NC1CC2CCC1C2)c1ccccc1 (centres undefined)	nt	i	i	44	i	i
O=S(=O)(Nc1cc(S(=O)(=O)N2CCOCC2)ccc1O)c1ccc2c(c1)OCCCO2	i	i	nt	i	nt	i
O=C(O)c1ccc(Cn2cc(C(F)(F)F)ccc2=O)cc1	nt	i	i	43	i	i
NC(=O)C1CCN(C(=O)c2ccc3c(=O)n(Cc4ccco4)c(SCC(=O)c4ccccc4)nc3c2)CC1	nt	i	i	44	i	i
COc1ccc(S(=O)(=O)Nc2ccc3c(c2)C(=O)N([C@@H](C)CO)C[C@@H](C)[C@H](CN(C)CC2CC2)O3)cc1	i	i	nt	i	i	nt
CNC(=O)COC(=O)c1ccccc1C(=O)c1ccc(Cl)c([N+](=O)[O-])c1	i	i	i	i	i	i
Cc1ccc(C2=NN(C(=O)CCl)C(c3cccs3)C2)o1 (centres undefined)	nt	i	i	i	i	65.4
[O-][N+](=Cc1ccccc1)CC1(O)CCCCC1	i	i	i	43	i	i
